In ChEMBL document CHEMBL4673298, “Exploration of Structure-Activity Relationship of Aromatic Aldehydes Bearing Pyridinylmethoxy-Methyl Esters as Novel Antisickling Agents” (J Med Chem, 2020):
The source made the active and inactive calls. The rule behind the calls is not given here.

How the values were obtained:
[1] = tested on: Red blood cell; test: Binding affinity to Hemoglobin in sickle cell RBCs from blood isolated from patient with homozygous SS assessed as increase in hemoglobin modification under hypoxic conditions incubated for 2 hrs […]; format: tissue-based; conditions: Homo sapiens
How it was run: (§1)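 SS blood, hematocrit 20%, incubated under air with compound (0.5, 1, 2 mM) at 37 °C for 1 h, then hypoxic (2.5% O2/97.5% N2) at 37 °C for 2 h. Cells are washed and hemolyzed. Lysate is run on weak cation-exchange HPLC to quantify Hb adduct (modified Hb). Three biological replicates, mean ± SD.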

[2] = tested on: Red blood cell; test: Binding affinity to Hemoglobin in sickle cell RBCs from blood isolated from patient with homozygous SS assessed as increase in Hb affinity for oxygen under hypoxic conditions incubated for 2 hrs by oxygen equilibrium curve study; format: tissue-based; conditions: Homo sapiens
How it was run: (§2)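 SS blood, hematocrit 20%, incubated under air with compound (0.5, 1, 2 mM) at 37 °C for 1 h, then hypoxic (2.5% O2/97.5% N2) at 37 °C for 2 h. Cells are washed in PBS and hemolyzed hypotonically. Lysate in 0.1 M potassium phosphate pH 7.0 is run by Hemox analysis for P50. ΔP50 is given as percent of DMSO control. Three biological replicates, mean ± SD.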

[3] = Inhibition of sickling in sickle cell RBCs from blood isolated from patient with homozygous SS at 2 mM under hypoxic conditions incubated for 2 hrs; format: functional; conditions: Homo sapiens, Erythrocyte
How it was run: (§3)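 SS blood, hematocrit 20%, preincubated under air with compound (0.5, 1, 2 mM) for 1 h at 37 °C, then 2 h hypoxia (2.5% O2/97.5% N2) at 37 °C. Aliquots are fixed in 2% glutaraldehyde without air exposure. Cell morphology is scored from bright-field images at 40×. Three biological replicates, mean ± SD.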

[4] = tested on: Erythrocyte; test: Inhibition of sickling in sickle cell RBCs from blood isolated from patient with homozygous SS under hypoxic conditions incubated for 2 hrs; format: functional, tissue-based; conditions: Homo sapiens; how it was run: as §3
[5] = species: Homo sapiens; test: Binding affinity to Hemoglobin in normal human whole blood assessed as increase in Hb affinity for oxygen at 2 mM incubated for 24 hrs by oxygen equilibrium curve study; format: tissue-based
How it was run: (§4)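 Normal human whole blood, hematocrit 30%, incubated with or without compound in DMSO (0.5, 1.0 or 2.0 mM; 2 mM for the time course) at 37 °C. The blood is tonometered about 7 min at 37 °C against gas with 0.804, 2.935 and 5.528% O2 (6, 20, 40 mmHg). sO2 and pO2 are read on a blood gas analyzer. ΔP50% is taken relative to no compound. Time course sampled at 1, 2, 4, 8, 12, 24 h.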

[6] = Induction of in-vivo hemoglobin-O2 affinity shifts in C57BL/6 mouse at 150 mg/kg, ip dosed as single administration measured after 6 hrs by oxygen equilibrium curve study; format: functional
How it was run: (§5)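 C57BL/6 mice (3 male, 3 female) receive a single intraperitoneal dose of 150 mg/kg. Blood is drawn by submandibular bleeding before dosing and at 1, 3 and 6 h, then hemolyzed. Hb modification and Hb-O2 affinity shift are measured; n = 6.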

[7] = tested on: Mus musculus; test: Induction of in-vivo hemoglobin-O2 affinity shifts in C57BL/6 mouse at 150 mg/kg, ip dosed as single administration measured after 3 to 6 hrs by oxygen equilibrium curve study; format: functional, organism-based; conditions: time 3-6 hrs, TDE = time-dependent effect; how it was run: as §5
[8] = tested on: Mus musculus; test: Induction of in-vivo modification of intracellular hemoglobin in C57BL/6 mouse at 150 mg/kg, ip dosed as single administration measured after 1 to 6 hrs by cation-exchange HPLC analysis; format: functional, organism-based; conditions: time 1-6 hrs, TDE = time-dependent effect; how it was run: as §5
[9] = Stability in human whole blood assessed as parent compound level at 1 mM incubated for 24 hrs by reversed-phase HPLC analysis; format: ADME, tissue-based; conditions: read-out: Stabilty
How it was run: (§6)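 Normal whole blood, hematocrit 30%, incubated with or without compound at 0.5 or 1 mM at 37 °C. Aliquots taken at 0, 4, 8, 24 h are deproteinized with 0.1 M formic acid in acetonitrile at 60–65 °C for 30 min, centrifuged and filtered. Reversed-phase C18 HPLC uses a 0.1% formic acid water/acetonitrile gradient, detection at 261 nm. Parent and carboxylic acid analogue are quantified; the acid serves as reference.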

[10] = Stability in human whole blood assessed as parent compound level at 0.5 mM incubated for 24 hrs by reversed-phase HPLC analysis; format: ADME, tissue-based; conditions: read-out: Stabilty; how it was run: as §6
[11] = Drug metabolism in human whole blood assessed as carboxylic acid analogue formation at 0.5 to 1 mM incubated up to 24 hrs by reversed-phase HPLC analysis; format: ADME, tissue-based; conditions: 1000 µM, dose 0.5-1 mM; how it was run: as §6
[12] = tested on: Red blood cell; test: Binding affinity to Hemoglobin in sickle cell RBCs from blood isolated from patient with homozygous SS assessed as increase in Hb affinity shift for oxygen at 2 mM under hypoxic conditions incubated for 2 hrs by oxygen equilibrium curve study; format: tissue-based; conditions: Homo sapiens; how it was run: as §2
[13] = tested on: Red blood cell; test: Binding affinity to Hemoglobin in sickle cell RBCs from blood isolated from patient with homozygous SS assessed as increase in Hb affinity shift for oxygen at 1 mM under hypoxic conditions incubated for 2 hrs by oxygen equilibrium curve study; format: tissue-based; conditions: Homo sapiens; how it was run: as §2
[14] = tested on: Red blood cell; test: Binding affinity to Hemoglobin in sickle cell RBCs from blood isolated from patient with homozygous SS assessed as increase in hemoglobin modification at 0.5 mM under hypoxic conditions incubated for 2 hrs […]; format: tissue-based; conditions: Homo sapiens; how it was run: as §1
[15] = tested on: Red blood cell; test: Binding affinity to Hemoglobin in sickle cell RBCs from blood isolated from patient with homozygous SS assessed as increase in hemoglobin modification at 1 mM under hypoxic conditions incubated for 2 hrs […]; format: tissue-based; conditions: Homo sapiens; how it was run: as §1
[16] = tested on: Red blood cell; test: Binding affinity to Hemoglobin in sickle cell RBCs from blood isolated from patient with homozygous SS assessed as increase in hemoglobin modification at 2 mM under hypoxic conditions incubated for 2 hrs […]; format: tissue-based; conditions: Homo sapiens; how it was run: as §1
[17] = Inhibition of sickling in sickle cell RBCs from blood isolated from patient with homozygous SS at 1 mM under hypoxic conditions incubated for 2 hrs; format: functional; conditions: Homo sapiens, Erythrocyte; how it was run: as §3
[18] = Inhibition of sickling in sickle cell RBCs from blood isolated from patient with homozygous SS at 0.5 mM under hypoxic conditions incubated for 2 hrs; format: functional; conditions: Homo sapiens, Erythrocyte; how it was run: as §3
[19] = species: Homo sapiens; test: Binding affinity to Hemoglobin in normal human whole blood assessed as increase in Hb affinity for oxygen at 2 mM by oxygen equilibrium curve study; format: tissue-based; how it was run: as §4
[20] = tested on: Red blood cell; test: Binding affinity to Hemoglobin in sickle cell RBCs from blood isolated from patient with homozygous SS assessed as increase in Hb affinity shift for oxygen at 0.5 mM under hypoxic conditions incubated for 2 hrs by oxygen equilibrium curve study; format: tissue-based; conditions: Homo sapiens; how it was run: as §2
[21] = species: Homo sapiens; test: Binding affinity to Hemoglobin in normal human whole blood assessed as increase in Hb affinity for oxygen incubated for 1.5 hrs by oxygen equilibrium curve study; format: tissue-based; how it was run: as §4
[22] = Induction of in-vivo modification of intracellular hemoglobin in C57BL/6 mouse at 150 mg/kg, ip dosed as single administration measured after 6 hrs by cation-exchange HPLC analysis
[23] = species: Homo sapiens; test: Binding affinity to Hemoglobin in normal human whole blood assessed as increase in Hb affinity for oxygen at 2 mM incubated for 1 to 24 hrs by oxygen equilibrium curve study; format: tissue-based; conditions: time 1-24 hrs; how it was run: as §4

Structure (SMILES) | Activity [1] | Activity [2] | inhibition at 2000 µM [3] | inhibition [4] | Activity [6] | Activity [7] | Activity [8] | remaining at 24 h, 1000 µM [9] | remaining at 24 h, 500 µM [10] | Drug metabolism [11] | Activity [12] | Activity [13] | Activity [14] | Activity [15] | Activity [16] | inhibition at 1000 µM [17] | inhibition at 500 µM [18] | Activity [20] | Activity [21] | Activity [22] | other results
COC(=O)c1ccnc(COc2ccc(OC)cc2C=O)c1 | Dose-dependent effect | Dose-dependent effect | > 90% | Dose-dependent effect |  |  |  |  |  |  |  |  |  |  |  |  |  |  |  |  | Activity [5]: Active
COC(=O)c1cccc(COc2cccc(O)c2C=O)n1 | Dose-dependent effect | Dose-dependent effect | 93.2% | Dose-dependent effect | 5.5% | Tde | Tde | 83% | 89% | Metabolite_Detected | 48.6% | 29.2% | 29.2% | 81.1% | 100% | 54.2% | 7.6% | 5.4% | inactive | 9.6% | Activity [19]: inactive
COc1cc(C=O)ccc1O |  |  |  |  |  |  |  |  |  |  |  |  |  |  |  |  |  |  |  |  | Activity [23]: 21%
COC(=O)c1cccnc1COc1cccc(O)c1C=O | Dose-dependent effect | Dose-dependent effect | 98.8% | Dose-dependent effect | 14.5% | Tde | Tde | 78% | 81% | Metabolite_Detected | 39.6% | 18.8% | 46% | 64.4% | 90.8% | 70.6% | 43.3% | 12.2% | Dose-dependent effect | 16.9% | Activity ([19]; TDE = time-dependent effect): Tde
COC(=O)c1ncccc1COc1ccc(OC)cc1C=O | Dose-dependent effect | Dose-dependent effect | 99.1% | Dose-dependent effect |  |  |  |  |  |  | 25.4% | 13.9% | 30.2% | 62.3% | 79.2% | 97.7% | 37.6% | 4.4% | inactive |  | Activity [19]: inactive
COc1ccc(OCc2cccc(CO)n2)c(C=O)c1 | Dose-dependent effect | Dose-dependent effect | > 90% | Dose-dependent effect | 1% | Tde | Tde |  |  |  |  |  |  | 60% | 80% | 47% | 26% |  |  | 1.5% | 
